Where two headings read alike, the source gives them in different places.
Columns and labels:
mouse CB2 = mouse CB2 (Mus musculus, UniProt P47936); test: cAMP assay in CHO cells stably expressing mouse CB2; format: cell-based; settings: in words
Method in brief: (§1)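 cAMP assays were run in CHO cells stably expressing human CB2 or mouse CB2. Efficacy is expressed as % of the response to 1 μM CP55940.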

SOD1 (G93A) mice = test: CB2 ligands given i.p. to SOD1; format: in vivo, mouse; settings: for %IBA1+ area (microglial expansion): P25 to P35, SOD1-veh 9.7 ± 0.4%; for fraction of LC3A bright MN: P25 to P35, vehicle 23.4 ± 7.7; for misfolded SOD1: high-burden MN fraction: P25 to P35, vehicle 25.4 ± 5.5%
Method in brief: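 Male SOD1(G93A) mice got daily i.p. CB2 agonists (10 mg/kg) or inverse agonist (30 mg/kg) as a microsuspension in 1% Tween-80/0.9% NaCl with 0.2% parabens, or vehicle. Spinal cords were perfusion-fixed and cut into 40 μm free-floating sections. CD4 was stained after citrate-heat antigen retrieval. IBA1 was scored as the thresholded area fraction of ventral-horn ROIs. High-burden MN cutoff: 75th percentile of vehicle-treated SOD1. Used 8–10 sections/mouse, ≥4 mice/group.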

human CB2 [1] = target: T1, human CB2 (Homo sapiens, UniProt P34972); format: binding; settings: CB2 versus CB1, as stated in text
Method in brief: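 Competition binding used [3H]-CP55940 radioligand on membranes from cells expressing human CB2 or human CB1, so that selectivity could be compared. Each compound was tested at 10 concentrations in triplicate. Ki values were calculated from a single experiment.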

human CB2 [2] = target: T1, human CB2; test: cAMP assay in CHO cells stably expressing human CB2; format: cell-based; settings: in words
Method in brief: as §1

IKK and SOD1/IKK mice = format: in vivo, mouse
Method in brief: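 Transgene expression was active in the sustained cohort (DOX withdrawn at P20–25). Mice of all four genotypes got a Porcupine inhibitor by daily oral gavage at 10 mg/kg for 12 days, from P25 (sacrificed at P38) or from P90 (to P102). It was suspended in PBS + 5% Tween-80 + 5% PEG-400; vehicle controls were included. Spinal cord sections were immunostained; Ki-67 and CD45 required citrate antigen retrieval. Cell densities are per area unit.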

WT mice = test: CB2 agonists given to WT mice, IBA1 immunostaining; format: in vivo, mouse; settings: IBA1 staining
[3] = 10 mg/kg once daily i.p., P25 to P35
[4] = 30 mg/kg once daily i.p., P25 to P35

Chain of mouse CB2 (P47936 whole entry): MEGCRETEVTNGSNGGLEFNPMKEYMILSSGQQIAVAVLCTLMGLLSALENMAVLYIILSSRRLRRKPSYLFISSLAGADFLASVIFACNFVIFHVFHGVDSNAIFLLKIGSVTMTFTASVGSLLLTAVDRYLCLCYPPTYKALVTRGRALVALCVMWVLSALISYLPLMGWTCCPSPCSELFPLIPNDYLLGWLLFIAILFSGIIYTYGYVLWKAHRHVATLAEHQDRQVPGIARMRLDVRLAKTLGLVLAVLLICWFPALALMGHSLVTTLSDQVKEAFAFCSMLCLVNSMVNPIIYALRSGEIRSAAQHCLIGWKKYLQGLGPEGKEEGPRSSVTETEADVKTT
T1 sequence (P34972 whole entry): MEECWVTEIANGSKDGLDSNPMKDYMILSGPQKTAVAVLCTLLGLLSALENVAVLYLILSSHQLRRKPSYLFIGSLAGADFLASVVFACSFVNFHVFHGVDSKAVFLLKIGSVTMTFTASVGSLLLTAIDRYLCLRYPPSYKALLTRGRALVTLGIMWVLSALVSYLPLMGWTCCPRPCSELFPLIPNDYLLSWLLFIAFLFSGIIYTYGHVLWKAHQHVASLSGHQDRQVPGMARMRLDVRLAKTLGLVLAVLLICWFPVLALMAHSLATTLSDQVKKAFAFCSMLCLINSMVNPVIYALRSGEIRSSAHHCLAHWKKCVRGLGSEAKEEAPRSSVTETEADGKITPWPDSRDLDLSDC

Structure (SMILES)	functional activity in cAMP assay, mouse CB2 (mouse CB2)	infiltration of CD4+ lymphocytes in spinal cord (SOD1 (G93A) mice; [3])	%IBA1+ area (microglial expansion) (SOD1 (G93A) mice; 10 mg/kg once daily i.p.)	fraction of LC3A bright MN (SOD1 (G93A) mice; 10 mg/kg once daily i.p.)	misfolded SOD1: high-burden MN fraction (SOD1 (G93A) mice; 10 mg/kg once daily i.p.)	binding selectivity against CB1 (human CB2 [1])	functional activity in cAMP assay, human CB2 (human CB2 [2])	effect on microglial size in WT animals (WT mice)	other results
Cc1nc([C@@](C)(CC2CC2)NC(=O)c2cc(OCC(F)(F)F)c(C3CC3)cn2)no1 [RO6871085, 5-Cyclopropyl-N-[(1R)-2-cyclopropyl-1-methyl-1-(5-methyl-1,2,4-oxadiazol-3-yl)ethyl]-4-(2,2,2-trifluoroethoxy)pyridine-2-carboxamide]	full agonists	increased the number of CD4^+ cells	5.2 ± 0.3%	45.4 ± 5.6%	69.1 ± 9.5%	44 fold	full agonists	–	–
Cc1cc(-c2ccc(CC(=O)Nc3ccc(-c4cccnc4)cc3)cc2)ccn1 [Compound C59]	–	–	–	–	–	–	–	–	WNT5a immunoreactivity (IKK and SOD1/IKK mice; 10 mg/kg daily oral gavage for 12 days from P25, sacrifice at P38): < 10 % of vehicle‐treated (Veh) SOD1/IKK; decrease in misfolded SOD1 and LC3A levels in SOD1/IKK versus SOD1 littermates (IKK and SOD1/IKK mice; 10 mg/kg daily oral, P25-P38): completely reverted; number of CD45+ cells (IKK and SOD1/IKK mice; IKK and SOD1/IKK mice, late phase P90 to P102): significantly decreased; number of CD11b+KI-67+ cells (IKK and SOD1/IKK mice; IKK mice, 10 mg/kg daily oral, P25-P38, IKK-Veh 11.0 ± 3.0): 5.4 ± 0.2 cells per 10^4 μm^2; overall IBA1+ area (IKK and SOD1/IKK mice; IKK mice, 10 mg/kg daily oral, P25-P38, IKK-Veh 52.1 ± 6.5): 30.5 ± 4.6%; microglial density (number of IBA1+ cells) (IKK and SOD1/IKK mice; IKK mice, 10 mg/kg daily oral, P25-P38, vehicle 30.4 ± 1.8): 18.2 ± 1.7 cells/10^4 μm^2; number of IBA1+ cells at P102 (IKK and SOD1/IKK mice; IKK mice, late phase P90 to P102, IKK-Veh 16.5 ± 0.7): 7.8 ± 0.3; number of CD11b+KI-67+ cells (IKK and SOD1/IKK mice; SOD1/IKK mice, 10 mg/kg daily oral, P25-P38, SOD1/IKK-Veh 18.0 ± 2.0): 5.0 ± 1.3 cells per 10^4 μm^2; overall IBA1+ area (IKK and SOD1/IKK mice; SOD1/IKK mice, 10 mg/kg daily oral, P25-P38, SOD1/IKK-Veh 53.6 ± 3.9): 39.2 ± 4.9%; microglial density (number of IBA1+ cells) (IKK and SOD1/IKK mice; SOD1/IKK mice, 10 mg/kg daily oral, P25-P38, vehicle 36.2 ± 6.1): 20.2 ± 4.0 cells/10^4 μm^2; number of IBA1+ cells at P102 (IKK and SOD1/IKK mice; SOD1/IKK mice, late phase P90 to P102, SOD1/IKK-Veh 15.8 ± 0.2): 9.41 ± 0.35; number of CD45+ cells (IKK and SOD1/IKK mice; early administration, 10 mg/kg daily oral, P25-P38): strongly decreased
CNC(=O)[C@@H](NC(=O)c1cc(OCC2(C)COC2)c(C2CC2)cn1)C(C)(C)C [RO6851228, 5-Cyclopropyl-N-[(1S)-2,2-dimethyl-1-(methylcarbamoyl)propyl]-4-[(3-methyloxetan-3-yl)methoxy]pyridine-2-carboxamide]	–	–	–	–	–	–	inverse agonist activity	–	infiltration of CD4+ lymphocytes in spinal cord (SOD1 (G93A) mice; [4]): did not affect lymphocyte infiltration; microglial morphology (SOD1 (G93A) mice; [4]): expansion of the size and of the complexity of microglial processes; fraction of LC3A bright MN (SOD1 (G93A) mice; 30 mg/kg once daily i.p.): 11.4 ± 13.9%; misfolded SOD1: high-burden MN fraction (SOD1 (G93A) mice; 30 mg/kg once daily i.p.): 10.2 ± 5.1%
Cc1nonc1Cn1nnc2c(N3CC[C@H](O)C3)nc(C(C)(C)C)nc21 [RO6866945, (3S)-1-[5-tert-Butyl-3-[(4-methyl-1,2,5-oxadiazol-3-yl)methyl]triazolo[4,5-d]pyrimidin-7-yl]pyrrolidin-3-ol]	full agonists	did not affect lymphocyte infiltration	4.9 ± 0.2%	70.8 ± 11.2%	42.3 ± 8.7%	939 fold	full agonists	did not affect microglial size	–
NC(=O)[C@@H]1CC(F)(F)CN1C(=O)c1ccc(N2CC(F)(F)C2)c(OCC2CC2)n1 [RO6895896, (2S)-1-[6-(Cyclopropylmethoxy)-5-(3,3-difluoroazetidin-1-yl)pyridine-2-carbonyl]-4,4-difluoro-pyrrolidine-2-carboxamide]	full agonists	did not affect lymphocyte infiltration	6.0 ± 0.2%	73.4 ± 12.4%	72.4 ± 11.3%	–	full agonists	did not affect microglial size	–
